From ChEMBL document CHEMBL2375308, “Synthesis and selected immunological properties of substituted quino[3,2-b]benzo[1,4]thiazines” (Eur J Med Chem, 2013)
Calls of active or inactive are those of the source. No cut-off for these calls is given here.

Experiments:
SW948 [1] = test: Growth inhibition of human SW948 cells at 10 to 50 ug/mL after 3 days by MTT assay; assay type: functional, cell-based
Procedure, shortened: (§1)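 Lines resuspended in culture medium: L-1210 at 1.5 × 10⁴ cells/well, SW-948 and A-431 at 2.5 × 10⁴ cells/well. Preparations added over […], cisplatin reference at the same concentrations. 3-day incubation, proliferation by MTT; mean OD of quadruplicate wells ±SE, expressed as percentage inhibition.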

L1210 [2] = test: Growth inhibition of mouse L1210 cells at 10 to 50 ug/mL after 3 days by MTT assay; assay type: functional, cell-based; procedure, shortened: as §1
SW948 [3] = test: Growth inhibition of human SW948 cells at 10 ug/mL after 3 days by MTT assay relative to control; assay type: functional; conditions: SW948, 72 h, read-out: GI; procedure, shortened: as §1
A-431 [4] = test: Growth inhibition of human A431 cells at 10 to 50 ug/mL after 3 days by MTT assay; assay type: functional, cell-based; procedure, shortened: as §1
PBMC [5] = test: Inhibition of LPS-induced TNFalpha production in human PBMC at 5 ug/mL after overnight incubation relative to DMSO-treated control; assay type: functional
Procedure, shortened: (§2)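 Single-donor venous blood diluted 10× in RPMI-1640, 1 mL aliquots, stimulated with LPS (E. coli O111:B4). Compounds added at […]; corresponding DMSO dilutions as controls. Overnight incubation, supernatants frozen at −20 °C, TNF-α measured by biological assay; percentage inhibition versus DMSO control.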

PBMC [6] = test: Antiproliferative activity against PHA-stimulated human PBMC at 50 ug/mL after 4 days by MTT assay relative to DMSO-treated control; assay type: functional
Procedure, shortened: (§3)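 PBMC from one donor's heparinized blood, Ficoll gradient isolated, in RPMI-1640 with 10% FCS; 2 × 10⁵ cells/well. PHA added at […]; compounds from DMSO stock (10 mg/mL) diluted in medium; matching DMSO dilutions as control. Four-day culture, proliferation read by MTT colorimetry; percentage inhibition versus control.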

PBMC [7] = test: Inhibition of LPS-induced TNFalpha production in human PBMC at 25 ug/mL after overnight incubation relative to DMSO-treated control; assay type: functional; procedure, shortened: as §2
A-431 [8] = test: Growth inhibition of human A431 cells at 10 ug/mL after 3 days by MTT assay relative to control; assay type: functional; conditions: A-431, 72 h, read-out: GI; procedure, shortened: as §1
PBMC [9] = test: Cytotoxicity against human PBMC cells at 10 ug/mL after 24 hrs by MTT assay relative to DMSO-treated control; assay type: cell-based
Procedure, shortened: (§4)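 Ficoll-isolated PBMC ([…]) in supplemented RPMI-1640, 2 × 10⁵/well, cultured 24 h with the preparations at the indicated concentrations; compounds dissolved in DMSO (10 mg/mL stock) and diluted in medium.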

PBMC [10] = test: Antiproliferative activity against PHA-stimulated human PBMC at 10 ug/mL after 4 days by MTT assay relative to DMSO-treated control; assay type: functional; procedure, shortened: as §3
PBMC [11] = test: Cytotoxicity against human PBMC cells at 50 ug/mL after 24 hrs by MTT assay relative to DMSO-treated control; assay type: cell-based; procedure, shortened: as §4
SW948 [12] = test: Growth inhibition of human SW948 cells at 5 ug/mL after 3 days by MTT assay relative to control; assay type: functional; conditions: SW948, 72 h, read-out: GI; procedure, shortened: as §1
L1210 [13] = test: Growth inhibition of mouse L1210 cells at 10 ug/mL after 3 days by MTT assay relative to control; assay type: functional; conditions: L1210, 72 h, read-out: GI; procedure, shortened: as §1

| Structure (SMILES) | growth inhibition (GI) (SW948 [1]) | growth inhibition (GI) (L1210 [2]) | inhibition of growth at 10 µg/mL (SW948 [3]) [%] | growth inhibition (GI) (A-431 [4]) | inhibition at 5 µg/mL (PBMC [5]) [%] | Activity (PBMC [6]) [%] | inhibition at 25 µg/mL (PBMC [7]) [%] | inhibition of growth at 10 µg/mL (A-431 [8]) [%] | Activity (PBMC [9]) | Activity (PBMC [10]) [%] | Activity (PBMC [11]) | inhibition of growth at 5 µg/mL (SW948 [12]) [%] | inhibition of growth at 10 µg/mL (L1210 [13]) [%] |
| --- | --- | --- | --- | --- | --- | --- | --- | --- | --- | --- | --- | --- | --- |
| CSc1ccc2c(c1)Sc1cc3ccccc3nc1N2CCCCNC(=O)NCCCl | Active | Active | 91.8 | Active | 73.3 | 92.7 | 47.5 | 91.8 | 4.2% | 94.8 | 95.1% | 96 | 91.8 |
| CC(=O)NCCCCN1c2ccc(Cl)cc2Sc2cc3ccccc3nc21 | Active | Active | 91.8 | Active | 13.2 | 92.6 | 53.4 | 91.8 | Non-toxic | 71.2 | Non-toxic |  | 91.8 |
| O=C(NCCCl)NCCCN1c2ccc(Cl)cc2Sc2cc3ccccc3nc21 | Active | Active | 91.8 | Active | 9.2 | 100 | 72.1 | 91.8 | 15.9% | 98.6 | 89.5% | 96 | 91.8 |
| Cc1ccc(S(=O)(=O)NCCCCN2c3ccc(Cl)cc3Sc3cc4ccccc4nc32)cc1 |  |  |  |  | 20.7 | 19.8 | -12.7 |  | Non-toxic | 13.2 | Non-toxic |  |  |
| Clc1cccc2c1Sc1cc3ccccc3nc1N2 |  |  |  |  | 17 | 10.8 | 4.6 |  | Non-toxic | 10.7 | 13% |  |  |
| CS(=O)(=O)NCCCN1c2ccc(Cl)cc2Sc2cc3ccccc3nc21 |  |  |  |  | 1.2 | 74.4 | 30.5 |  | Non-toxic | 73.4 | Non-toxic |  |  |
| CCOC(=O)NCCCN1c2ccc(Cl)cc2Sc2cc3ccccc3nc21 |  |  |  |  | 10.3 | 60.4 | 31.7 |  | Non-toxic | 45 | Non-toxic |  |  |
| O=C(NCCCl)NCCCCN1c2ccc(Cl)cc2Sc2cc3ccccc3nc21 |  |  |  |  | 54.8 | 94.6 | 56 |  | 19.2% | 98.4 | 86.3% |  |  |
| CSc1ccc2c(c1)Sc1cc3ccccc3nc1N2 |  |  |  |  | 22.5 | 2.9 | 19.2 |  | Non-toxic | 0 | Non-toxic |  |  |
| CN1CCCCC1CCN1c2ccccc2Sc2cc3ccccc3nc21 (stereo not drawn) |  |  |  |  | 49.1 | 39.8 | 62.4 |  | Non-toxic | -23.5 | 4.5% |  |  |
| CSc1ccc2c(c1)Sc1cc3ccccc3nc1N2CCCNC(C)=O |  |  |  |  | 71.7 | 68.8 | 64.5 |  | Non-toxic | 72.5 | Non-toxic |  |  |
| CCOC(=O)NCCCN1c2ccc(SC)cc2Sc2cc3ccccc3nc21 |  |  |  |  | 74.9 | 38.8 | 70.1 |  | Non-toxic | 45.4 | Non-toxic |  |  |
| CS(=O)(=O)NCCCN1c2ccccc2Sc2cc3ccccc3nc21 |  |  |  |  | 8.1 | 74.6 | 60.6 |  | Non-toxic | 36.6 | Non-toxic |  |  |
| O=C(NCCCl)NCCCN1c2ccccc2Sc2cc3ccccc3nc21 |  |  |  |  | 14.6 | 77.9 | 5 |  | 8.5% | 11.2 | Non-toxic |  |  |
| CSc1ccc2c(c1)Sc1cc3ccccc3nc1N2CCCNC(=O)NCCCl |  |  |  |  | 50.7 | 93.7 | 1 |  | Non-toxic | 93 | 92.7% |  |  |
| Brc1ccc2c(c1)Sc1cc3ccccc3nc1N2 |  |  |  |  | 16.2 | 19 | 10.1 |  | Non-toxic | -9.7 | Non-toxic |  |  |
| CSc1ccc2c(c1)Sc1cc3ccccc3nc1N2CCCNS(C)(=O)=O |  |  |  |  | 73.7 | 65.4 | 47.5 |  | Non-toxic | 57.3 | Non-toxic |  |  |
| Cc1ccc(S(=O)(=O)NCCCN2c3ccc(Cl)cc3Sc3cc4ccccc4nc32)cc1 |  |  |  |  | 5.9 | 22.7 | 20.9 |  | Non-toxic | 12.9 | Non-toxic |  |  |
